How the values were obtained:
[1] = Inhibition of chymotrypsin-like activity of human liver 20S proteasome assessed as release of AMC using Suc-LLVY-AMC fluorogenic substrate after 15 mins preincubation measured every 1.5 mins for 20 mins by fluorescence analysis
In short: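 Proteasome partially purified from postmortem human liver, 6.7 µg/mL final, in 20 mM Tris–Cl pH 7.5, 0.04% SDS, 5% DMSO; activated by 15 min preincubation at 27 °C. Suc-LLVY-AMC added to 100 µM; AMC fluorescence (ex 360/em 460 nm) read every 1.5 min for 20 min at 27 °C. Rates per inhibitor concentration; IC50 by non-linear regression; mean S.D., n = 3–6.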

Chymotrypsinogen A = Chymotrypsinogen A (Bos taurus, UniProt P00766); assay: Inhibition of bovine alpha-chymotrypsin
[2] = target: Chymotrypsinogen A (Bos taurus) (UniProt P00766); assay: Inhibition of bovine alpha-chymotrypsin at 10 uM
In short: (§1)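 Percent inhibition measured at a single 10 µM concentration; averages of two independent experiments, each run in triplicate.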

MOLT-4 = assay: Ratio of IC50 for chymotrypsin-like activity of 20S proteasome in human MOLT4 cells to IC50 for chymotrypsin-like activity of human liver 20S proteasome in cell-free assay; type: cell-based
In short: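 Cell-permeability index: IC50 against chymotrypsin-like activity in intact Molt-4 cells divided by IC50 against isolated human liver 20S proteasome, both from fluorogenic substrate cleavage assays.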

[3] = Inhibition of trypsin-like activity of 20S proteasome at 10 uM; in short: as §1
[4] = Inhibition of chymotrypsin-like activity of 20S proteasome in human MOLT4 cells assessed as release of AFC using MeOSuc-Phe-Leu-Phe-AFC substrate after 15 mins measured every 1.5 mins for 20 mins by fluorescence analysis; type: cell-based; details: MOLT-4
In short: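 Molt-4 human T-cell leukemia cells washed, resuspended at 6 × 10⁶ cells/mL in HEPES-buffered saline (pH 7.0) with KCl, NaCl, glucose, MgSO₄ and Na pyruvate. Fluorogenic AFC substrate at 100 µM, 0.6% DMSO final; incubated at 37 °C; AFC fluorescence (ex 420/em 490 nm) read every 1.5 min for 20 min. IC50 reported as mean S.D., n = 3–6.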

[5] = target: T1, Calpain-1 catalytic subunit (Homo sapiens) (UniProt P07384); assay: Inhibition of human calpain 1 at 10 uM; in short: as §1
T1 sequence (whole entry): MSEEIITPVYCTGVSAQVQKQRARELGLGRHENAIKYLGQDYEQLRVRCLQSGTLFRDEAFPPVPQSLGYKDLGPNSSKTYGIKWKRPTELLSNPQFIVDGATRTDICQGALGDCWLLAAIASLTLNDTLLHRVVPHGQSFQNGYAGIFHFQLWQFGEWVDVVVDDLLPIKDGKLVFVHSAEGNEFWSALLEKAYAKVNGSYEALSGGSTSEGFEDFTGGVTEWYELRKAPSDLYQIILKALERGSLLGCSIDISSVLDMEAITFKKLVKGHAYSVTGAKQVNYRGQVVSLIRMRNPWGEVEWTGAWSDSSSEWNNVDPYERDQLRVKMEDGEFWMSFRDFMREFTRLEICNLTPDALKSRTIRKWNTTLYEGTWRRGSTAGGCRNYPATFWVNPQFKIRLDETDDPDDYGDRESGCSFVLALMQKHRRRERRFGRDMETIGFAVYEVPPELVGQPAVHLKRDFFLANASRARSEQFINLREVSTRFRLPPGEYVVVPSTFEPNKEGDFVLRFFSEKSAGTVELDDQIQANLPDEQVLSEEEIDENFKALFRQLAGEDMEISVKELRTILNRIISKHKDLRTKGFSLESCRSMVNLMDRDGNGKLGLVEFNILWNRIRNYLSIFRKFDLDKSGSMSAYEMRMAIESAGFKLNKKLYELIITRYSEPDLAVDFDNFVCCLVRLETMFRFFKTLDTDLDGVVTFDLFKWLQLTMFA

[6] = test system: Lewis lung carcinoma cell line; assay: Antitumor activity against mouse LLC cells assessed as cell viability; type: functional, cell-based
In short: (§2)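 Tumor cell viability IC50 values; averages of two independent experiments, each performed in triplicate.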

PANC-1 = assay: Antitumor activity against human PANC1 cells assessed as cell viability; type: functional, cell-based; in short: as §2
[7] = Antitumor activity against rat AT2 cells assessed as cell viability; type: functional, cell-based; in short: as §2
OVCAR-3 = assay: Antitumor activity against human OVCAR3 cells assessed as cell viability; type: functional, cell-based; in short: as §2
SK-MEL-5 = assay: Antitumor activity against human SK-MEL-5 cells assessed as cell viability; type: functional, cell-based; in short: as §2
MCF7 = assay: Antitumor activity against human MCF7 cells assessed as cell viability; type: functional, cell-based; in short: as §2
DU-145 = assay: Antitumor activity against human DU145 cells assessed as cell viability; type: functional, cell-based; in short: as §2

Row | SMILES | IC50 [1] [nM] | IC50 (Chymotrypsinogen A) [nM] | inhibition [2] [%] | Ratio IC50 (MOLT-4) | inhibition [3] [%] | IC50 [4] [nM] | inhibition [5] [%] | further results
1 | CC(C)C[C@H](NC(=O)[C@H](CCCN/C(N)=N/[N+](=O)[O-])NC(=O)C(CCCCCCCCC#N)C1CCCC1)B1OC(C)(C)C(C)(C)O1 (stereo not given in full) | 6 | – | – | – | – | – | – | –
2 | CC(C)C[C@H](NC(=O)[C@H](CCCN=C(N)N[N+](=O)[O-])NC(=O)C(CCCCCCCCC#N)C1CCCC1)B1O[C@@H]2[C@@H]3C[C@H](C[C@]2(C)O1)C3(C)C (mixture of isomers) | – | > 10000 | – | – | – | – | – | –
3 | CC(C)C[C@H](NC(=O)[C@H](CCCN/C(N)=N/[N+](=O)[O-])NC(=O)C(CCCCCCCCN1C(=O)c2ccccc2C1=O)C1CCCC1)B(O)O (mixture of isomers) | 4.1 | > 10000 | 2 | 690 | 24 | 2830 | 0 | –
4 | CC(C)C[C@H](NC(=O)[C@H](CCCNC(=N)N[N+](=O)[O-])NC(=O)C(CCCCCCCCC#N)C1CCCC1)B(O)O (mixture of isomers) | – | > 10000 | – | – | – | – | – | –
5 | CC(C)C[C@@H](C=O)NC(=O)[C@H](CCCN/C(N)=N/[N+](=O)[O-])NC(=O)C(CCCCCCCCN1C(=O)c2ccccc2C1=O)C1CCCC1 (stereo not given in full) | 2 | – | – | – | – | – | – | –
6 | CC(C)C[C@H](NC(=O)[C@H](CCCN/C(N)=N/[N+](=O)[O-])NC(=O)C(CCCCCCCCN1C(=O)c2ccccc2C1=O)C1CCCC1)B1O[C@@H]2[C@@H]3C[C@H](C[C@]2(C)O1)C3(C)C (mixture of isomers) | 3.5 | > 10000 | 30 | 20 | 20 | 70 | 11 | IC50 [6]: 513 nM; IC50 (PANC-1): 184 nM; IC50 [7]: > 1000 nM; IC50 (OVCAR-3): 29 nM; IC50 (SK-MEL-5): 82 nM; IC50 (MCF7): 292 nM; IC50 (DU-145): 167 nM
7 | CC(C)C[C@@H](C=O)NC(=O)[C@H](CCCN/C(N)=N/[N+](=O)[O-])NC(=O)C(CCCCCCCCC#N)C1CCCC1 (stereo not given in full) | 6 | – | – | – | – | – | – | –
8 | CC(C)C[C@H](NC(=O)[C@H](CCCN/C(N)=N/[N+](=O)[O-])NC(=O)C(CCCCCCCCC#N)C1CCCC1)B1O[C@@H]2[C@@H]3C[C@H](C[C@]2(C)O1)C3(C)C (mixture of isomers) | 3.5 | – | 24 | 69 | 0 | 240 | 2 | IC50 [6]: 585 nM; IC50 (PANC-1): 283 nM; IC50 [7]: > 1000 nM; IC50 (OVCAR-3): 69 nM; IC50 (SK-MEL-5): 85 nM; IC50 (MCF7): 425 nM; IC50 (DU-145): 293 nM
9 | CC(C)C[C@H](NC(=O)[C@H](CCCN/C(N)=N/[N+](=O)[O-])NC(=O)C(CCCCCCCCC#N)C1CCCC1)C(=O)C(=O)NCCNS(=O)(=O)c1ccccc1 (stereo not given in full) | 1 | – | – | – | – | – | – | –
10 | CC(C)C[C@H](NC(=O)[C@H](CCCN/C(N)=N/[N+](=O)[O-])NC(=O)C(CCCCCCCCC#N)C1CCCC1)B(O)O (mixture of isomers) | 8.7 | – | 30 | 840 | 5 | 7340 | – | –

Source: ChEMBL document CHEMBL1955840, “Proteasome inhibitors for cancer therapy” (Bioorg Med Chem, 2012)
